The values below come from ChEMBL document CHEMBL2163200, “Synthesis, biological evaluation, and structure-activity relationships of novel substituted N-phenyl ureidobenzenesulfonate derivatives blocking cell cycle progression in S-phase and inducing DNA double-strand breaks” (J Med Chem, 2012).

The subject of data set [1] is Jurkat. As to the kind of experiment: Cell cycle arrest in human Jurkat E6-1 cells assessed as accumulation at S phase at 13 uM after 24 hrs by FACS flow cytometry. It counts as functional. The gist of the method: (§1)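 Jurkat E6 cells grown in RPMI 1640 with 10% FBS at 37 °C, 5% CO2. Compounds were serially diluted in medium starting 50% above the M21 IC50. 4.0 × 10^5 cells were exposed for 24 h, then washed and spiked with chicken red blood cells as internal standard. Cells were fixed in ice-cold ethanol, stained with 1 μg/mL DAPI on ice for 1 h, and phase distribution was read by flow cytometry. The control was 0.5% DMSO.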
(In general: A flow cytometer gives signals particle by particle.)

Data set [2] relates to Jurkat. The experiment in a line: Cell cycle arrest in human Jurkat E6-1 cells assessed as accumulation at G2/M phase at 13 uM after 24 hrs by FACS flow cytometry. Format: functional. Summed up:
(§2)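 Jurkat E6 cells cultured in RPMI 1640 with 10% FBS at 37 °C, 5% CO2. Compounds serially diluted in medium, starting 50% above the M21 IC50. 4.0 × 10^5 cells were exposed for 24 h. Cells were washed with PBS, chicken red blood cells added as internal standard, and fixed in ice-cold EtOH. After 1 h on ice in PBS with 1 μg/mL DAPI, phase distribution was read by flow cytometry. DMSO-treated cells served as control.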

The test system of a further data set is HT-29. The experiment in a line: Cytotoxicity against human HT-29 cells after 48 hrs by SRB assay. It counts as functional, cell-based. The conditions noted are these: HT-29, 48 h. Summed up: (§3)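 NCI sulforhodamine B protocol. Cells were grown in high-glucose DMEM with 5% FBS and seeded per well at 4 × 10^3 (HT-29), 3.5 × 10^3 (M21) or 3 × 10^3 (MCF-7), then allowed 24 h to attach. Serial dilutions from 200 μM to 780 nM final were applied in DMSO <0.5% for 48 h. Cells were fixed with cold TCA (10% final) and stained with SRB, with absorbance read at 530–568 nm. Growth inhibition was computed against day-0 plates, giving the 50% inhibitory concentration. At least two experiments in triplicate, CV <10%.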
Background: Sulforhodamine B stains cellular protein and so reports cell mass.

The test system of data set [3] is M21. As to the kind of experiment: Cytotoxicity against human M21 cells after 48 hrs by SRB assay. It counts as functional, cell-based. The following applies: M21, 48 h. The gist of the method: as §3
For data set [4], the system named is Jurkat. The experiment in a line: Cell cycle arrest in human Jurkat E6-1 cells assessed as accumulation at G0/G1 phase at 13 uM after 24 hrs by FACS flow cytometry. Format: functional. The gist of the method: as §2
Data set [5] deals with Jurkat. The experiment in a line: Cell cycle arrest in human Jurkat E6-1 cells assessed as accumulation at S phase at 1.2 uM after 24 hrs by FACS flow cytometry. It counts as functional. The gist of the method: as §1
The subject of data set [6] is Jurkat. The experiment in a line: Cell cycle arrest in human Jurkat E6-1 cells assessed as accumulation at G2/M phase at 1.2 uM after 24 hrs by FACS flow cytometry. It counts as functional. Summed up: as §2
Data set [7] concerns M21. The experiment in a line: Induction of DNA damage response in human M21 cells assessed as phosphorylation of H2AX into gammaH2AX at IC50 after 24 hrs by DAPI staining-based immunofluorescence assay. Format: functional, cell-based. The gist of the method: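 M21 cells (1 × 10^5) on fibronectin-coated coverslips, grown 24 h, then exposed to agent for 24 h at 37 °C; 0.5% DMSO control. Fixed with 3.7% formaldehyde and permeabilized with 0.1% saponin/3% BSA. Probed with mouse anti-H2AX pS139 antibody for 2 h at room temperature. Nuclei counterstained with DAPI; nuclear γH2AX foci viewed by epifluorescence microscopy.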

Data set [8] relates to HT-1080. As to the kind of experiment: Antitumor activity against human HT1080 cells xenografted in chicken chorioallantoic membrane assessed as inhibition of tumor growth at 10 ug per egg, iv administered on day 11 measured on day 17 by CAM assay. Format: functional. The gist of the method: (§4)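 HT-1080 fibrosarcoma cells (3.5 × 105/egg) were applied onto freshly exposed CAM of fertilized chicken eggs. On day 11, drug from a DMSO stock was diluted in Cremophor EL/99% ethanol/PBS (1/1/14 v/v) and 100 μL was injected into a vein under the CAM. Groups of 10–12 eggs were kept to day 17, embryos were euthanized at 4 °C for ≥4 h, and tumor wet weight was recorded.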
(In general: In xenograft studies the graft and the host belong to different species.)

Data set [9] in a line: Toxicity in fertilized chicken embryo assessed as mortality rate at 10 ug per egg, iv administered on day 11 measured on day 17 CAM assay. Format: organism-based, Gallus gallus. The following applies: in vivo, read-out: Activity. The gist of the method: (§5)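 Fertilized chicken eggs grafted on the CAM with HT-1080 cells (3.5 × 105/egg) received a 100 μL intravenous injection under the CAM on day 11. The drug was diluted in Cremophor EL/99% ethanol/PBS (1/1/14 v/v). Groups held 10–12 eggs and were incubated until day 17, when dead embryos and signs of toxicity were counted per group.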

A further data set has as its system MCF7. The experiment in a line: Cytotoxicity against human MCF7 cells after 48 hrs by SRB assay. It counts as functional, cell-based. The following applies: MCF7, 48 h. Summed up: as §3
For data set [10], the system named is Jurkat. As to the kind of experiment: Cell cycle arrest in human Jurkat E6-1 cells assessed as accumulation at G0/G1 phase at 1.2 uM after 24 hrs by FACS flow cytometry. Format: functional. The gist of the method:
as §2

Data set [11] relates to Jurkat. As to the kind of experiment: Cell cycle arrest in human Jurkat E6-1 cells assessed as accumulation at S phase at 7.5 uM after 24 hrs by FACS flow cytometry. Format: functional. Summed up:
(§6)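 Jurkat E6 T-lymphoblasts in RPMI 1640 with 10% FBS, 37 °C, 5% CO2. […] Chicken red blood cells were added as internal standard. Cells were fixed in ice-cold EtOH and stained with 1 μg/mL DAPI on ice for 1 h before flow cytometry of phase distribution. Vehicle control was 0.5% DMSO.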

Data set [12] has as its system Jurkat. As to the kind of experiment: Cell cycle arrest in human Jurkat E6-1 cells assessed as accumulation at G2/M phase at 7.5 uM after 24 hrs by FACS flow cytometry. Format: functional. Summed up:
as §1

The subject of data set [13] is Jurkat. The experiment in a line: Cell cycle arrest in human Jurkat E6-1 cells assessed as accumulation at G0/G1 phase at 7.5 uM after 24 hrs by FACS flow cytometry. Format: functional. Summed up:
as §2

For data set [14], the system named is Jurkat. The experiment in a line: Cell cycle arrest in human Jurkat E6-1 cells assessed as accumulation at S phase at 4.8 uM after 24 hrs by FACS flow cytometry. It counts as functional. The gist of the method:
as §6

In data set [15] the test system is Jurkat. As to the kind of experiment: Cell cycle arrest in human Jurkat E6-1 cells assessed as accumulation at G2/M phase at 4.8 uM after 24 hrs by FACS flow cytometry. Format: functional. The gist of the method:
as §1

In data set [16] the test system is Jurkat. The experiment in a line: Cell cycle arrest in human Jurkat E6-1 cells assessed as accumulation at G0/G1 phase at 4.8 uM after 24 hrs by FACS flow cytometry. It counts as functional. Summed up:
as §2

The test system of data set [17] is Jurkat. As to the kind of experiment: Cell cycle arrest in human Jurkat E6-1 cells assessed as accumulation at S phase at 24 uM after 24 hrs by FACS flow cytometry. Format: functional. The gist of the method:
as §1

Data set [18] concerns Jurkat. The experiment in a line: Cell cycle arrest in human Jurkat E6-1 cells assessed as accumulation at G2/M phase at 24 uM after 24 hrs by FACS flow cytometry. It counts as functional. The gist of the method: as §1
In data set [19] the test system is Jurkat. The experiment in a line: Cell cycle arrest in human Jurkat E6-1 cells assessed as accumulation at G0/G1 phase at 24 uM after 24 hrs by FACS flow cytometry. It counts as functional. Summed up:
as §2

The test system of data set [20] is Jurkat. The experiment in a line: Cell cycle arrest in human Jurkat E6-1 cells assessed as accumulation at S phase at 17 uM after 24 hrs by FACS flow cytometry. It counts as functional. Summed up: as §1
For data set [21], the system named is Jurkat. As to the kind of experiment: Cell cycle arrest in human Jurkat E6-1 cells assessed as accumulation at G2/M phase at 17 uM after 24 hrs by FACS flow cytometry. Format: functional. Summed up:
as §1

Data set [22] deals with Jurkat. The experiment in a line: Cell cycle arrest in human Jurkat E6-1 cells assessed as accumulation at G0/G1 phase at 17 uM after 24 hrs by FACS flow cytometry. It counts as functional. Summed up: as §2
In data set [23] the test system is Jurkat. The experiment in a line: Cell cycle arrest in human Jurkat E6-1 cells assessed as accumulation at S phase at 6.6 uM after 24 hrs by FACS flow cytometry. Format: functional. Summed up: as §6
Data set [24] concerns Jurkat. As to the kind of experiment: Cell cycle arrest in human Jurkat E6-1 cells assessed as accumulation at G2/M phase at 6.6 uM after 24 hrs by FACS flow cytometry. It counts as functional. The gist of the method: as §1
The test system of data set [25] is Jurkat. As to the kind of experiment: Cell cycle arrest in human Jurkat E6-1 cells assessed as accumulation at G0/G1 phase at 6.6 uM after 24 hrs by FACS flow cytometry. Format: functional. The gist of the method:
as §2

Data set [26] deals with Jurkat. The experiment in a line: Cell cycle arrest in human Jurkat E6-1 cells assessed as accumulation at S phase at 0.84 uM after 24 hrs by FACS flow cytometry. Format: functional. The gist of the method: as §1
Data set [27] deals with Jurkat. As to the kind of experiment: Cell cycle arrest in human Jurkat E6-1 cells assessed as accumulation at G2/M phase at 0.84 uM after 24 hrs by FACS flow cytometry. Format: functional. The gist of the method: as §2
For data set [28], the system named is HT-1080. As to the kind of experiment: Antitumor activity against human HT1080 cells xenografted in chicken chorioallantoic membrane assessed as inhibition of tumor growth at 30 ug per egg, iv administered on day 11 measured on day 17 by CAM assay. Format: functional. The gist of the method: as §4
Data set [29] is described as follows: Toxicity in fertilized chicken embryo assessed as mortality rate at 30 ug per egg, iv administered on day 11 measured on day 17 by CAM assay. Format: organism-based, Gallus gallus. The conditions noted are these: in vivo, read-out: Activity. Summed up:
as §5

Data set [30] has as its system Jurkat. As to the kind of experiment: Cell cycle arrest in human Jurkat E6-1 cells assessed as accumulation at G0/G1 phase at 0.84 uM after 24 hrs by FACS flow cytometry. Format: functional. Summed up:
as §2

Active and inactive are the calls of the source. The rule behind the calls is not given here.

Consider `CCCc1ccccc1OS(=O)(=O)c1cccc(NC(=O)NCCCl)c1`, for which the Activity in the data set with Jurkat [1] came to 36%; with Jurkat [2], 17%; with Jurkat [4] it was 47%. In addition, the half-maximal inhibitory concentration (IC50) (commonly the concentration that gives 50% inhibition) came out at 15 µM with HT-29 and 17 µM with M21 [3].

`Cc1ccccc1OS(=O)(=O)c1ccc(NC(=O)NCCCl)cc1`: the Activity in the data set with Jurkat [5] is 71%; with Jurkat [6] it was 7%; in the data set with Jurkat [10], 22%. For the same compound, the outcome in the data set with M21 [7] was Active. Further, the TGI (usually the reduction of tumour growth relative to the control group) with HT-1080 [8] is 60%. Moreover, the mortality at 6 days in [9] is 15%. In addition, the figures for the IC50 in the data set with HT-29, with M21 [3] and in the data set on MCF7 were 4.7 µM, 2.8 µM and 4.8 µM, respectively.

With `O=C(NCCCl)Nc1cccc(S(=O)(=O)Oc2ccc(O)cc2)c1`, the figures for the Activity in the data set with Jurkat [11], with Jurkat [12] and with Jurkat [13] were 54%, 22% and 24%, respectively. Moreover, the IC50 in the data set with HT-29 stood at 120 µM; in the data set with M21 [3], 73 µM; in the data set on MCF7, 87 µM.

Turning to `Cc1cccc(OS(=O)(=O)c2ccc(NC(=O)NCCCl)cc2)c1`, the Activity with Jurkat [14] stood at 52%; with Jurkat [15] it was 13%; with Jurkat [16], 35%. The IC50 is 11 µM in the data set with HT-29, 7.2 µM in the data set with M21 [3] and 17 µM in the data set on MCF7.

Consider `Cc1ccccc1OS(=O)(=O)c1cccc(NC(=O)NCCCl)c1`, for which the results for the Activity with Jurkat [17], with Jurkat [18] and in the data set on Jurkat [19] were 44%, 11% and 45%, respectively. Moreover, the values for the half-maximal inhibitory concentration (IC50) in the data set on HT-29 and with M21 [3] were 33 µM and 40 µM, respectively.

With `COc1ccc(OS(=O)(=O)c2ccc(NC(=O)NCCCl)cc2)cc1`, the Activity in the data set with Jurkat [20] came to 42%; with Jurkat [21] it was 15%; in the data set with Jurkat [22], 43%. The IC50 in the data set with M21 [3] came to 18 µM; in the data set with MCF7, 27 µM.

As for `CCCc1ccccc1OS(=O)(=O)c1ccc(NC(=O)NCCCCl)cc1`, the results for the Activity in the data set on Jurkat [23], with Jurkat [24] and in the data set with Jurkat [25] were 67%, 8% and 25%, respectively. The result with M21 [7] was Active. Further, the IC50 with M21 [3] is 13 µM; in the data set on MCF7, 15 µM.

In the case of `O=C(NCCCl)Nc1ccc(S(=O)(=O)Oc2ccc(O)cc2)cc1`, the Activity worked out at 53% in the data set on Jurkat [26], 20% with Jurkat [27] and 27% in the data set on Jurkat [30]. Also, the TGI in the data set with HT-1080 [28] was 69%. The mortality at 6 days in data set [29] came to 15%. Also, the IC50 in the data set on HT-29 worked out at 1.5 µM; in the data set on M21 [3], 1.2 µM; in the data set with MCF7 it was 1.3 µM.
